Test results published in ChEMBL document CHEMBL3425440, “ent-Kaurane Diterpenoids from Chinese Liverworts and Their Antitumor Activities through Michael Addition As Detected in Situ by a Fluorescence Probe” (J Med Chem, 2015).
Active and inactive are the calls of the source. The calls are words filed in the database; no cut-off is given here.

Assays:
[1] = Cytotoxicity against human HL60 cells assessed as cell viability after 24 hrs by MTT assay; format: functional, cell-based; conditions: HL-60, 24 h
Method in brief: (§1)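 Cells grown to about 50−70% confluence at 37 °C, 5% CO2, then exposed to compounds 24 h (DMSO vehicle control, cisplatin positive control). MTT (5 mg/mL stock) added for 4 h, formazan dissolved in DMSO, absorbance read at 570 nm. IC50 derived from percent viability; at least three independent experiments, mean ± SD.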

[2] = Cytotoxicity against human SKOV3 cells assessed as cell viability after 24 hrs by MTT assay; format: functional, cell-based; conditions: SK-OV-3, 24 h; method in brief: as §1
[3] = Cytotoxicity against human Saos2 cells assessed as cell viability after 24 hrs by MTT assay; format: functional, cell-based; conditions: SAOS-2, 24 h; method in brief: as §1
[4] = system: K562; test: Cytotoxicity against human K562 cells assessed as cell viability after 24 hrs by MTT assay; format: functional, cell-based; conditions: K562, 24 h; method in brief: as §1
[5] = system: DU-145; test: Cytotoxicity against human DU145 cells assessed as cell viability after 24 hrs by MTT assay; format: functional, cell-based; conditions: DU-145, 24 h; method in brief: as §1
[6] = system: NCI-H1299; test: Cytotoxicity against human NCI-H1299 cells assessed as cell viability after 24 hrs by MTT assay; format: functional, cell-based; conditions: NCI-H1299, 24 h; method in brief: as §1
[7] = system: MDA-MB-231; test: Cytotoxicity against human MDA-MB-231 cells assessed as cell viability after 24 hrs by MTT assay; format: functional, cell-based; conditions: MDA-MB-231, 24 h; method in brief: as §1
[8] = system: LNCaP; test: Cytotoxicity against human LNCAP cells assessed as cell viability after 24 hrs by MTT assay; format: functional, cell-based; method in brief: as §1
[9] = Cytotoxicity against human PC3 cells assessed as cell viability after 24 hrs by MTT assay; format: functional, cell-based; conditions: PC-3, 24 h; method in brief: as §1
[10] = system: LoVo; test: Cytotoxicity against human LoVo cells assessed as cell viability after 24 hrs by MTT assay; format: functional, cell-based; method in brief: as §1
[11] = Cytotoxicity against human A172 cells assessed as cell viability after 24 hrs by MTT assay; format: functional, cell-based; conditions: A 172, 24 h; method in brief: as §1
[12] = system: PC-3; test: Reduction in glutathione level in human PC3 cells at 5 uM preincubated for 4 hrs followed by fluorescence probe addition measured after 1 hr by 3-azido-7-(diethylamino)-2H-chromen-2-one fluorescence probe-based confocal microscopic analysis; format: functional, cell-based
Method in brief: (§2)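 PC3 cells on glass coverslips treated with compound for 4 h (5 μM NEM as thiol-scavenger control), fixed in cold methanol/acetone (1:1) for 5 min. Stained with 30 μM azidocoumarin probe, which fluoresces on reaction with thiols, for 1 h at room temperature in the dark. Mean cellular fluorescence quantified by confocal microscopy; mean ± SD.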

[13] = Cytotoxicity against human SH-SY5Y cells assessed as cell viability after 24 hrs by MTT assay; format: functional, cell-based; method in brief: as §1
[14] = Cytotoxicity against human RWPE1 cells assessed as cell viability after 24 hrs by MTT assay; format: cell-based; conditions: RWPE-1, 24 h; method in brief: as §1
[15] = Cytotoxicity against human T24 cells assessed as cell viability after 24 hrs by MTT assay; format: functional, cell-based; conditions: T-24, 24 h; method in brief: as §1
[16] = system: PC-3; test: Induction of apoptosis in human PC3 cells assessed as appearance of swelled/fused lysosomes at 8 uM after 2 hrs by LysoTracker Red and Hoechst 33342 staining-based confocal microscopic analysis; format: functional, cell-based
Method in brief: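 PC3 cells given 8 μM compound for 2 h, then stained 30 min at 37 °C with 100 ng/mL LysoTracker Red and 10 μg/mL Hoechst 33342. Washed in PBS and imaged by confocal microscopy to assess lysosome swelling or fusion.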

[17] = Drug uptake in lysosome of human PC3 cells at 8 uM preincubated for 4 hrs followed by fluorescence probe addition measured after 1 hr by 3-azido-7-(diethylamino)-2H-chromen-2-one fluorescence probe-based confocal microscopic analysis; format: ADME, cell-based; conditions: pc-3, 1 h; method in brief: as §2
[18] = system: PC-3; test: Induction of apoptosis in human PC3 cells assessed as cathepsin B release from lysosome to cytosol at 8 uM measured over 48 hrs by Western blot analysis; format: functional, cell-based
Method in brief: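 PC3 cells treated with 8 μM compound for the indicated times, lysed in RIPA buffer with protease inhibitors, protein quantified by BCA. Run on 12% SDS-PAGE, transferred to nitrocellulose, blocked in 5% milk/TBST. Probed overnight at 4 °C for cathepsin B with GAPDH loading control; ECL detection.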

[19] = Selectivity index, ratio of IC50 for human RWPE1 cells to IC50 for human PC3 cells; format: functional
[20] = system: PC-3; test: Induction of reactive oxygen species formation in human PC3 cells at 6 uM by DCFH-DA staining-based flow cytometric analysis; format: functional, cell-based; conditions: TDE = time-dependent effect
Method in brief: (§3)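 PC3 cells exposed to 6 μM compound for 4 h, with optional 5 mM NAC added 1 h beforehand. Loaded with 10 μM DCFH-DA at 37 °C for 30 min, washed, resuspended in PBS and read at once by flow cytometry. ROS expressed as ratio relative to control; Student's t test.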

[21] = system: PC-3; test: Reduction in total glutathione level in human PC3 cells at 6 uM by DNTB-based assay; format: functional, cell-based; conditions: TDE = time-dependent effect
Method in brief: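 PC3 cells exposed to 6 μM compound for the indicated times, lysed by freeze–thaw in protein removal agent and supernatant collected. Total glutathione read with DTNB at 412 nm; GSSG read after masking GSH with 2-vinylpyridine; GSH taken as the difference. Expressed relative to control.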

[22] = system: PC-3; test: Cytotoxicity against human PC3 cells assessed as decrease in cell viability at 6 uM after 24 hrs by MTT assay in presence of antioxidant N-acetylcysteine; format: functional, cell-based
Method in brief: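 PC3 cells pretreated with 5 mM NAC for 1 h, then given 6 μM compound with or without the antioxidant for 24 h. Viability read by MTT (formazan in DMSO, absorbance at 570 nm). Mean ± SD.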

[23] = system: PC-3; test: Reduction in glutathione level in human PC3 cells preincubated for 4 hrs followed by fluorescence probe addition measured after 1 hr by 3-azido-7-(diethylamino)-2H-chromen-2-one fluorescence probe-based confocal microscopic analysis; format: functional, cell-based; method in brief: as §2
[24] = system: PC-3; test: Reduction in glutathione level in human PC3 cells at 6 uM preincubated for 4 hrs followed by fluorescence probe addition by 3-azido-7-(diethylamino)-2H-chromen-2-one fluorescence probe-based confocal microscopic analysis; format: functional, cell-based; conditions: TDE = time-dependent effect; method in brief: as §2
[25] = system: PC-3; test: Induction of reactive oxygen species formation in human PC3 cells at 6 uM after 4 hrs by DCFH-DA staining-based flow cytometric analysis in presence of antioxidant N-acetylcysteine; format: functional, cell-based; method in brief: as §3

Structure (SMILES) | IC50 [1] [µM] | IC50 [2] [µM] | IC50 [3] [µM] | IC50 [4] [µM] | IC50 [5] [µM] | IC50 [6] [µM] | IC50 [7] [µM] | IC50 [8] [µM] | IC50 [9] [µM] | IC50 [10] [µM] | IC50 [11] [µM] | Activity [12] | IC50 [13] [µM] | IC50 [14] [µM] | IC50 [15] [µM] | further results
C=C1C(=O)[C@H]2C[C@]1(O)CC1=C2[C@]2(C)CCCC(C)(C)[C@H]2CC1 | 1.9 | 2.9 | 2.4 | 2.2 | 3.2 | 2.6 | 3.4 | 2.8 | 2.2 | 2.3 | 2.7 | Active | 1.6 | 6.3 | 2.3 | 
C=C1C(=O)[C@@]23CC[C@H]4[C@@](C)(CCC[C@@]4(C)C(=O)OCCN4CCN(C)CC4)[C@@H]2CC[C@]1(O)C3 | 3 |  |  | 4.1 | 14.9 | 10.9 | 27.5 |  | 8.2 |  |  |  |  | 29.3 |  | Activity [16]: Active; Drug uptake [17]: Active; Activity [18]: Active; Ratio IC50 [19]: 3.6
C=C1C(=O)[C@H]2C[C@]1(O)CC1=C2[C@]2(C)CCC[C@](C)(CO)[C@H]2CC1 |  |  |  |  | 9.4 |  | 10.4 |  | 8.2 |  |  | Active |  | 18.6 |  | 
C=C1C(=O)[C@@]23CC[C@H]4[C@@](C)(CCC[C@@]4(C)C(=O)OC)[C@@H]2CC[C@]1(O)C3 | 1.5 |  |  | 2.9 | 10.8 | 9.2 | 5.2 |  | 6.1 |  |  |  |  | 7 |  | Activity [20]: tde; Activity [21]: tde; Activity [22]: inactive; Activity [23]: Dose-dependent effect; Activity [24]: tde; Activity [25]: inactive
C=C1[C@@H]2CC[C@H]3[C@]4(C)CCC[C@@](C)(CO)[C@H]4CC[C@]3(C2)[C@@H]1O | > 50 | > 50 | > 50 | > 50 | > 50 | > 50 | > 50 | > 50 | > 50 | > 50 | > 50 |  | > 50 | > 50 | > 50 | 
C=C1C(=O)[C@@]23CC[C@H]4[C@@](C)(CCC[C@@]4(C)C(=O)O)[C@@H]2CC[C@]1(O)C3 | 7.9 |  |  | 9.9 | 48.5 | 32.8 | 37.2 |  | 30.1 |  |  | Active |  | 27 |  | 
CC1=C[C@]23C[C@H]1CC[C@H]2[C@@]1(C)[C@H](C[C@H]3O)C(C)(C)CC[C@@H]1O | > 50 | > 50 | > 50 | > 50 | > 50 | > 50 | > 50 | > 50 | > 50 | > 50 | > 50 |  | > 50 | > 50 | > 50 | 
